Source: ChEMBL document CHEMBL1133699, “Phenyl beta-methoxyacrylates: a new antimalarial pharmacophore” (J Med Chem, 2000)
Values after ≈ are worked out from the molar mass of the structure shown.

What was measured:
[1] = Effective dose was determined in vivo for 50% parasite (Plasmodium berghei) reduction in the male albino mice after oral administration; type: functional; settings: Mus musculus
In short: (§1)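 Mice 25 ± 2 g infected iv on day 0 with 2×10^7 P. berghei ANKA-infected donor erythrocytes. Compound dissolved or suspended in 7% Tween-80, 3% ethanol in water, single dose 24 h post-infection (0.01 mL/g), 3 mice/group. Giemsa blood smears at day 3 (72 h post-infection). Parasitemia counted microscopically; reduction calculated versus untreated controls (=100%). ED50/90 determined by dose titration.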

[2] = tested on: Plasmodium falciparum; assay: In vitro antimalarial activity against chloroquine-resistant Plasmodium falciparum K1; type: functional, organism-based
In short: (§2)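 Asynchronous P. falciparum cultured in human type A+ erythrocytes, RPMI 1640 with 0.5% AlbuMAX, 25 mM HEPES, 25 mM NaHCO3 (pH 7.3), hypoxanthine, neomycin; 37 °C, 3% O2/4% CO2/93% N2. Compounds were dissolved in DMSO and titrated in duplicate over a 64-fold range. Initial parasitemia was 0.75% at 2.5% hematocrit. Growth was read by [3H]hypoxanthine incorporation, with label added 16 h before the end. IC50 was taken by linear interpolation.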

[3] = Effective dose was determined in vivo for 50% parasite (Plasmodium berghei) reduction in the male albino mice after subcutaneous administration; type: functional; settings: Mus musculus, sc; for ED90: in the assay text read “90% parasite” for “50% parasite”; in short: as §1
[4] = Effective dose was determined in vivo for 90% parasite (Plasmodium berghei) reduction in the male albino mice after oral administration; type: functional; settings: Mus musculus; in short: as §1
[5] = tested on: Plasmodium falciparum; assay: In vitro antimalarial activity against chloroquine-sensitive Plasmodium falciparum NF54; type: functional, organism-based; in short: as §2
[6] = Effective dose was determined in vivo for 90% parasite (Plasmodium berghei) reduction in the male albino mice after subcutaneous administration; type: functional; settings: Mus musculus, sc; in short: as §1
[7] = Growth inhibition of Plasmodium berghei was tested in vivo in male albino mice (Mus musculus) after subcutaneous administration of a dose of 100 mg/kg; type: functional; settings: sc, read-out: GI; in short: as §1
[8] = Growth inhibition of Plasmodium berghei was tested in vivo in male albino mice (Mus musculus) after oral administration of a dose of 100 mg/kg; type: functional; settings: read-out: GI; in short: as §1
[9] = Growth inhibition of Plasmodium berghei was tested in vivo in male albino mice (Mus musculus) after oral administration of a dose of 10 mg/kg; type: functional; settings: read-out: GI; in short: as §1
[10] = Growth inhibition of Plasmodium berghei was tested in vivo in male albino mice (Mus musculus) after subcutaneous administration of a dose of 10 mg/kg; type: functional; settings: sc, read-out: GI; in short: as §1
[11] = Growth inhibition of Plasmodium berghei was tested in vivo in male albino mice (Mus musculus) after oral administration of a dose of 50 mg/kg; type: functional; settings: read-out: GI; in short: as §1
[12] = Growth inhibition of Plasmodium berghei was tested in vivo in male albino mice (Mus musculus) after subcutaneous administration of a dose of 50 mg/kg; type: functional; settings: sc, read-out: GI; in short: as §1

O=C1C(O)=C([C@H]2CC[C@H](c3ccc(Cl)cc3)CC2)C(=O)c2ccccc21 [ATOVAQUONE]
ED50 [1]: 0.05 mg/kg
IC50 [2]: 0.41 ng/mL (≈ 1.12 nM)
ED50 [3]: 0.04 mg/kg
ED90 [4]: 0.1 mg/kg
IC50 [5]: 0.11 ng/mL (≈ 0.3 nM)
ED90 [6]: 0.9 mg/kg

CO/C=C(/C(=O)OC)c1ccccc1CO/N=C(\C)c1ccccc1C(F)(F)F
inhibition in vivo at 100 mg/kg [7]: 0%
IC50 [2]: 0.65 ng/mL (≈ 1.6 nM)
inhibition in vivo at 100 mg/kg [8]: 0%
IC50 [5]: 0.17 ng/mL (≈ 0.417 nM)

CO/C=C(/C(=O)OC)c1ccccc1/C=C/C=C/c1ccccc1Cl
IC50 [2]: 0.39 ng/mL (≈ 1.1 nM)
inhibition in vivo at 10 mg/kg [9]: 41%
inhibition in vivo at 10 mg/kg [10]: 77%
IC50 [5]: 0.09 ng/mL (≈ 0.254 nM)

CO/C=C(/C(=O)OC)c1ccccc1/C=C/C=C/c1cccc(OC)c1[N+](=O)[O-]
IC50 [2]: 0.58 ng/mL (≈ 1.47 nM)
IC50 [5]: 0.11 ng/mL (≈ 0.278 nM)

CO/C=C(/C(=O)OC)c1ccccc1/C=C/C=C/c1ccc(Cl)cc1Cl
ED50 [1]: 1.07 mg/kg
IC50 [2]: 0.1 ng/mL (≈ 0.257 nM)
ED50 [3]: 0.69 mg/kg
ED90 [3]: 1.8 mg/kg
inhibition in vivo at 10 mg/kg [9]: 100%
inhibition in vivo at 10 mg/kg [10]: 100%
ED90 [4]: 4.03 mg/kg
IC50 [5]: 0.03 ng/mL (≈ 0.0771 nM)

CO/C=C(/C(=O)OC)c1ccccc1/C=C/CSc1ccccc1C(F)(F)F
inhibition in vivo at 100 mg/kg [7]: 91%
IC50 [2]: 2.51 ng/mL (≈ 6.15 nM)
inhibition in vivo at 100 mg/kg [8]: 46%
IC50 [5]: 1.75 ng/mL (≈ 4.28 nM)

CO/C=C(/C(=O)OC)c1ccccc1/C=C/c1ccccc1C(F)(F)F
inhibition in vivo at 100 mg/kg [7]: 0%
IC50 [2]: 7.8 ng/mL (≈ 21.5 nM)
inhibition in vivo at 100 mg/kg [8]: 0%
IC50 [5]: 3.01 ng/mL (≈ 8.31 nM)

CO/N=C(/C(=O)OC)c1ccccc1-c1ccc(-c2ccccc2C(F)(F)F)s1
inhibition in vivo at 100 mg/kg [7]: 0%
IC50 [2]: 60.8 ng/mL (≈ 145 nM)
inhibition in vivo at 100 mg/kg [8]: 0%
IC50 [5]: 23.7 ng/mL (≈ 56.5 nM)

CO/N=C(/C(=O)OC)c1ccccc1C#CC#Cc1ccccc1C(F)(F)F
inhibition in vivo at 100 mg/kg [7]: 0%
IC50 [2]: 2280 ng/mL (≈ 5910 nM)
inhibition in vivo at 100 mg/kg [8]: 0%
IC50 [5]: 1390 ng/mL (≈ 3600 nM)

CO/C=C(/C(=O)OC)c1ccccc1/C=C/C=C/c1ccccc1C#N
inhibition in vivo at 100 mg/kg [7]: 0%
IC50 [2]: 1.6 ng/mL (≈ 4.63 nM)
inhibition in vivo at 100 mg/kg [8]: 0%
IC50 [5]: 0.52 ng/mL (≈ 1.51 nM)

CO/C=C(/C(=O)OC)c1ccc(/C=C/C=C/c2ccc(C(F)(F)F)cc2C(F)(F)F)cc1
inhibition in vivo at 100 mg/kg [7]: 0%
IC50 [2]: > 5000 ng/mL
inhibition in vivo at 100 mg/kg [8]: 0%
IC50 [5]: > 5000 ng/mL

CO/C=C(/C(=O)OC)c1ccccc1CCCCc1ccccc1C(F)(F)F
inhibition in vivo at 100 mg/kg [7]: 99%
IC50 [2]: 1.53 ng/mL (≈ 3.9 nM)
inhibition in vivo at 100 mg/kg [8]: 82%
IC50 [5]: 0.54 ng/mL (≈ 1.38 nM)

CCN(CC)CCCC(C)Nc1ccnc2cc(Cl)ccc12 (stereo not drawn) [CHLOROQUINE]
ED50 [1]: 2.4 mg/kg
ED50 [3]: 1.5 mg/kg
ED90 [4]: 5 mg/kg
ED90 [6]: 3.3 mg/kg

CO/C=C(/C(=O)OC)c1ccccc1/C=C/c1ccc(-c2ccccc2C(F)(F)F)o1
IC50 [2]: 1.8 ng/mL (≈ 4.2 nM)
IC50 [5]: 0.39 ng/mL (≈ 0.91 nM)

CO/C=C(/C(=O)OC)c1ccccc1/C=C/C=C/c1cccc(Br)c1
inhibition in vivo at 50 mg/kg [11]: 0%
IC50 [2]: 31.4 ng/mL (≈ 78.6 nM)
inhibition in vivo at 50 mg/kg [12]: 0%
IC50 [5]: 6.1 ng/mL (≈ 15.3 nM)

CO/C=C(/C(=O)OC)c1ccccc1CSc1ccccc1C(F)(F)F
inhibition in vivo at 100 mg/kg [7]: 0%
IC50 [2]: 29 ng/mL (≈ 75.8 nM)
inhibition in vivo at 100 mg/kg [8]: 0%
IC50 [5]: 5.5 ng/mL (≈ 14.4 nM)

CO/N=C(/C(=O)OC)c1ccccc1/C=C/C=C/c1ccccc1C(F)(F)F
inhibition in vivo at 100 mg/kg [7]: 44%
IC50 [2]: 1.4 ng/mL (≈ 3.6 nM)
inhibition in vivo at 100 mg/kg [8]: 46%
IC50 [5]: 0.4 ng/mL (≈ 1.03 nM)

CO/C=C(/C(=O)OC)c1ccccc1/C=C/C=C/c1cccc(F)c1
inhibition in vivo at 50 mg/kg [11]: 0%
IC50 [2]: 8.4 ng/mL (≈ 24.8 nM)
inhibition in vivo at 50 mg/kg [12]: 0%
IC50 [5]: 1.5 ng/mL (≈ 4.43 nM)

CO/N=C(\C(=O)OC)c1ccccc1C#CC#Cc1ccccc1C(F)(F)F
inhibition in vivo at 100 mg/kg [7]: 0%
IC50 [2]: 25.8 ng/mL (≈ 67 nM)
inhibition in vivo at 100 mg/kg [8]: 0%
IC50 [5]: 10.8 ng/mL (≈ 28 nM)

CO/C=C(/C(=O)OC)c1ccccc1/C=C/C=C/c1ccccc1C(F)(F)F
IC50 [2]: 0.15 ng/mL (≈ 0.386 nM)
inhibition in vivo at 10 mg/kg [9]: 99%
inhibition in vivo at 10 mg/kg [10]: 100%
IC50 [5]: 0.06 ng/mL (≈ 0.154 nM)

CO/C=C(/C(=O)OC)c1ccccc1/C=C/C=C/c1ccccc1
inhibition in vivo at 50 mg/kg [11]: 0%
IC50 [2]: 3.7 ng/mL (≈ 11.5 nM)
inhibition in vivo at 50 mg/kg [12]: 0%
IC50 [5]: 0.8 ng/mL (≈ 2.5 nM)

CO/C=C(/C(=O)OC)c1ccccc1/C=C/C=C/c1cccc(C(F)(F)F)c1
inhibition in vivo at 50 mg/kg [11]: 0%
IC50 [2]: 16.7 ng/mL (≈ 43 nM)
inhibition in vivo at 50 mg/kg [12]: 0%
IC50 [5]: 7.8 ng/mL (≈ 20.1 nM)

CO/C=C(/C(=O)OC)c1ccccc1/C=C/C=C/c1ccc(C)cc1C
ED50 [1]: 1.11 mg/kg
IC50 [2]: 0.05 ng/mL (≈ 0.143 nM)
ED50 [3]: 0.33 mg/kg
ED90 [3]: 0.72 mg/kg
inhibition in vivo at 10 mg/kg [9]: 100%
inhibition in vivo at 10 mg/kg [10]: 100%
ED90 [4]: 2.65 mg/kg
IC50 [5]: 0.03 ng/mL (≈ 0.0861 nM)

CO/C=C(/C(=O)OC)c1ccccc1/C=C/C=C/c1ccc(F)cc1Cl
IC50 [2]: 0.19 ng/mL (≈ 0.51 nM)
inhibition in vivo at 10 mg/kg [9]: 92%
inhibition in vivo at 10 mg/kg [10]: 100%
IC50 [5]: 0.06 ng/mL (≈ 0.161 nM)

CO/C=C(/C(=O)OC)c1cccc(/C=C/C=C/c2ccc(C(F)(F)F)cc2C(F)(F)F)c1
inhibition in vivo at 100 mg/kg [7]: 0%
IC50 [2]: 396 ng/mL (≈ 869 nM)
inhibition in vivo at 100 mg/kg [8]: 0%
IC50 [5]: 176 ng/mL (≈ 385 nM)

CO/N=C(/C(=O)OC)c1ccccc1CCCCc1ccccc1C(F)(F)F
inhibition in vivo at 100 mg/kg [7]: 0%
IC50 [2]: 15 ng/mL (≈ 38.1 nM)
inhibition in vivo at 100 mg/kg [8]: 0%
IC50 [5]: 6.4 ng/mL (≈ 16.3 nM)

CO/C=C(/C(=O)OC)c1ccccc1/C=C/C=C/c1ccc(C(F)(F)F)cc1C(F)(F)F
IC50 [2]: 0.13 ng/mL (≈ 0.285 nM)
inhibition in vivo at 10 mg/kg [9]: 100%
inhibition in vivo at 10 mg/kg [10]: 100%
IC50 [5]: 0.06 ng/mL (≈ 0.131 nM)

CO/C=C(/C(=O)OC)c1ccccc1/C=C/C=C/c1ccc(Cl)cc1
inhibition in vivo at 50 mg/kg [11]: 0%
IC50 [2]: 2 ng/mL (≈ 5.64 nM)
inhibition in vivo at 50 mg/kg [12]: 0%
IC50 [5]: 0.52 ng/mL (≈ 1.47 nM)
